# Assay outcomes deposited in PubChem BioAssay by several laboratories.
# Shown are actives, neighbours in structure and some others; about 2.8% of the full set was active somewhere.
# NPY Y2 blocker: NPY-Y2 (human) receptor antagonism | NPY-Y2 expressing cells, antagonist mode | inhibition, % at 2.7 µM | 0.99% of 140,000 active | AID 793; in the data active means inhibition above about 17%
# EP2 modulator: EP2 receptor (human) modulation | AID 940 | P43116 | induction, % at 25 µM | EP2-expressing cells, cAMP HTRF FRET, PGE2 co-stimulation | 0.83% of 260,000 active;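 active means compounds whose cAMP rise, as percent of the full-agonist control response, exceeds 60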;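 further: rat C6 glioma line stably carrying human EP2 under a CMV promoter; the protocol text gives 20 µM as final concentration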
# EP2 antag: EP2 receptor (human) inhibition; C6 glioma cells expressing human EP2, cAMP TR-FRET; cells stimulated with saturating PGE2; P43116; 0.52% of 260,000 active; AID 1422; inhibition, % at 25 µM;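 active means percent inhibition above 40 after rounding to a whole number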;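 further: rat C6 glioma host cells with rolipram phosphodiesterase inhibitor present; the protocol text gives 20 µM as final concentration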
# NPY2 pot ag: potentiators or agonists of human neuropeptide Y receptor Y2 | cells expressing NPY-Y2, potentiator/agonist read-out | AID 1359 | activation, % at 3.6 µM | 0.45% of 220,000 active; in the data active means activation above about 27%;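 further: cells stimulated with NPY near EC25 plus isoproterenol at EC100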
# NPY1 pot ag: potentiates or activates human NPY-Y1 receptor; NPY-Y1 expressing cells, potentiator/agonist activation; activation, % at 3.6 µM; 0.37% of 220,000 active; in the data active means activation above about 33%, passing the limit was not always enough;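 further: cells stimulated with NPY at EC10 then isoproterenol at EC100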
# Target sequence (P25929 whole entry, looked up): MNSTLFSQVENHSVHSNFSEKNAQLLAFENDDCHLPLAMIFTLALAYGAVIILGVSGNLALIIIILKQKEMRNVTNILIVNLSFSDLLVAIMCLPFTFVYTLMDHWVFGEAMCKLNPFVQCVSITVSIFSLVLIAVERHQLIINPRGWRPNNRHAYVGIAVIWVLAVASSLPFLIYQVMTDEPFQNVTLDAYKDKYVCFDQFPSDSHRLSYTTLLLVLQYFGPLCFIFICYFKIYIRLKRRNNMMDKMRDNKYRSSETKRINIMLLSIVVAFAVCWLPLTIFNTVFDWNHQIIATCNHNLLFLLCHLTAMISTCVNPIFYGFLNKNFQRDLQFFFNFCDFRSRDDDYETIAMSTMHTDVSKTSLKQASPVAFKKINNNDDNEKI
# NPY-Y1 antag: antagonists of human neuropeptide Y receptor Y1. HEK293-CNG Y1 cells, membrane potential fluorescence; NPY at EC95, then isoproterenol. inhibition, % at 3.6 µM. 1% of 200,000 active. P25929. AID 1040;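 active means inhibition above the campaign mean inhibition of all tested compounds plus 3 SD, cut at about 20% in these data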
#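 Assay system: HEK293 cells with Y1 receptor plus CNG channel | Probe or stimulus: NPY (25 nM), isoproterenol (1 µM), Ro 20-1724 (25 µM) | Timing: Compound incubation 1 h at room temperature, readout 45 min post-stimulation | Measured by: Membrane-potential fluorescent dye readout | Benchmarks: High control isoproterenol alone, low control NPY with isoproterenol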
# NPY1 antag ctr: human NPY-Y1 antagonism in NPY-Y2 counter-screen; shares compounds with NPY Y2 blocker; cell-based NPY-Y1 antagonism counterscreen; inhibition, % at 3.6 µM; 19% of 710 active; AID 1256; in the data active means inhibition above about 20%;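 further: cells challenged with NPY then isoproterenol with cAMP sensed through a CNG channel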
# NPY-Y2 ant conf: human NPY-Y2 antagonism, confirmation | AID 1257 | inhibition, % at 2.8 µM | shares compounds with NPY Y2 blocker | 32% of 710 active | HEK293 NPY-Y2 CNG channel, membrane potential fluorescence;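 active means mean inhibition of triplicate wells above the hit cutoff set in the primary screen, cut at about 17% in these data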
# A number is an active result; - = inactive; . = not tested or not shown.
SMILES,NPY Y2 blocker,EP2 modulator,EP2 antag,NPY2 pot ag,NPY1 pot ag,NPY-Y1 antag,NPY1 antag ctr,NPY-Y2 ant conf
Cc1cc2c(o1)c1cnn(CC(=O)NC(C)c3ccncc3)c(=O)c1n2C(C)C (centres undefined),.,-,.,.,.,.,.,.
CCC(c1nnnn1Cc1ccc(F)cc1)N(Cc1ccco1)Cc1cc2cc(C)ccc2[nH]c1=O (centres undefined),.,-,-,.,.,.,.,.
Cc1ccc(NC(=O)c2c(C(F)(F)F)nn(C)c2SCc2ccc(Cl)cc2)cc1C,17,-,-,-,-,-,-,-
Cc1cc(C(F)F)n2ncc(C(=O)N3CCC(c4ccnc5ncnn45)CC3)c2n1,.,-,.,.,.,.,.,.
CCOC(=O)c1c(NC(=O)CSC2=NN3CCCC(=O)N=C3S2)sc2c1CCCCC2,19,-,-,-,-,-,25,43
CN(C)CCCn1c(SCC(=O)N2c3ccccc3Sc3ccccc32)nc2ccccc2c1=O,39,-,-,-,-,-,43,77
CC1(C)CC2CC(C)(CN2C(=O)COc2cccc3ccccc23)C1 (centres undefined),17,-,-,-,-,-,-,-
CC(C)c1cccc(O)c(=O)c1,.,-,-,-,-,-,.,.
CC1(C)Cc2ccccc2-c2nnc(SCc3ccccc3)n21,17,-,-,-,-,-,-,-
CCC(Oc1ccc2c(=O)c(-c3ccccc3OC)coc2c1)C(=O)OCc1ccccc1 (centres undefined),37.3,-,-,-,-,-,-,65.8
O=C(c1cc(-c2cccs2)on1)N1CCc2ccccc2C1,29,-,-,-,-,-,-,-
Cc1ccccc1N(CC(=O)NC1CCCC1)C(=O)c1oc(C(C)(C)C)cc1C,-,-,-,-,-,-,.,.
Cc1cccc(COCC(CC(C)C)N2CCN(C(=O)c3ccc(C(C)(C)C)cc3)CCC2=O)c1 (centres undefined),19,-,-,-,-,-,-,-
COC(=O)c1c(NC(=O)CSc2nnnn2-c2ccccc2)sc2c1CCC(C(C)(C)C)C2 (centres undefined),-,-,-,-,-,-,.,.
CCn1nc(C(=O)Nc2cccc3ccccc23)c(Cl)c1Cl,18.1,-,-,-,-,-,-,-
N=c1c(C(=O)NCc2ccccc2)cc2c(=O)n3ccccc3nc2n1Cc1ccco1,22.7,-,-,-,-,-,-,-
Cc1cccc2cc(C(c3nnnn3Cc3ccc(F)cc3)N3CCCCC3)c(=O)[nH]c12 (centres undefined),.,-,-,.,.,.,.,.
Cc1ccc(C(C)C)c(OCCCN2C(=O)NC(C)(C)C2=O)c1,-,-,-,-,-,-,.,.
CCCCN1C2=NCCCN2c2cc(C)c(C)cc21,22,-,.,-,-,-,-,-
Cc1cc(C)c(NC(=O)COC(=O)CSc2ccc(Br)cc2C)c(C)c1,17.6,-,-,-,-,-,-,-
CC(=O)NC1(c2ccccc2)CCN(c2nc(C)cc(C)n2)CC1,49,-,-,-,-,-,35,35
CCCC(C)C(=O)Nc1ccccc1C(=O)OCC (centres undefined),-,-,-,-,-,-,.,.
CC12CCC(C/C1=N\N=C1\NC(=O)/C(=C\c3ccc(Cl)cc3)S1)C2(C)C (centres undefined),37,-,-,-,-,-,44,55
CCn1c(SCC(=O)NCc2ccco2)nnc1C(C)C,23.1,-,-,-,-,-,-,-
COc1cc(NC(=O)CSc2nnc(-c3ccco3)n2C)cc(OC)c1,.,-,-,.,.,.,.,.
SMILES,NPY Y2 blocker,EP2 modulator,EP2 antag,NPY2 pot ag,NPY1 pot ag,NPY-Y1 antag,NPY1 antag ctr,NPY-Y2 ant conf
CCOC(=O)c1ccccc1NC(=O)Cn1c(-c2nonc2N)nc2ccccc21,35.4,-,-,-,-,-,22.6,29.9
COc1ccc(OCC(=O)Nc2cccc3cccnc23)cc1,48,-,-,-,-,-,-,24
CCCn1c(=O)[nH]c(=O)c2c1nc(-c1ccc(OC(F)F)c(OC)c1)n2CCOC,-,-,-,-,-,-,.,.
Cc1ccc(CS/C(Nc2ccccc2C)=C(\C#N)C(=O)NCc2ccco2)c(C)c1,-,-,-,-,-,-,.,.
CNC(=O)CSc1nnc(-n2nc(C)cc2C)c2ccccc12,.,-,-,.,.,.,.,.
COc1cccc(C2C(C(N)=O)=C(C)Nc3nc(-c4ccccc4Cl)nn32)c1 (centres undefined),20.1,-,-,-,-,-,-,-
COc1ccc(Nc2nc(N)c([N+](=O)[O-])c(NCCO)n2)cc1,.,-,-,-,-,.,.,.
COc1ccc(-c2nsc3c(SCC(=O)Nc4ccc(NC(C)=O)cc4)ncnc23)cc1,.,-,-,.,.,.,.,.
COC(=O)[C@@H]1OC(=O)[C@H]2O[C@@]23[C@@]1(C)CCC1[C@@]2(C)CCC(=O)C(C)(C)C2C[C@@H](OC(C)=O)[C@]13C (some centres undefined),.,-,-,.,.,.,.,.
CCC(C)COC(=O)C(C#N)c1nc2ccccc2nc1N1CCCCC1 (centres undefined),-,-,-,-,-,-,.,.
Cc1ccc(-c2cc(C(F)F)n3ncc(C(=O)N4CCN(c5ccccn5)CC4)c3n2)cc1,20,-,-,-,-,-,-,-
Cc1ccc(-n2nc(C(=O)c3ccccc3)n3c(=O)c(Cc4ccccc4)nnc23)cc1,18,-,-,-,-,-,73,99
O=C(CSc1nc2ccccc2s1)NCCOc1ccc(Cl)cc1,20,-,-,-,-,-,-,-
CN(C)S(=O)(=O)c1ccc(N2CCCC2)c(C(=O)NC(c2ccccc2)c2ccccc2)c1,23,-,-,-,-,-,-,-
CC(C)c1nnc(SCC(=O)NCc2ccco2)n1C,-,-,-,-,-,-,.,.
COCCn1c(N2CCN(c3ccc(OC)cc3)CC2)nc2c1c(=O)[nH]c(=O)n2C,-,-,-,-,-,-,.,.
CCN(CC)S(=O)(=O)c1ccc(/C=C/C(=O)Nc2ccc(Br)cc2F)cc1,17,-,-,-,-,-,29,17
Cc1cc(-c2cnc(C)nc2C2CCN(C(=O)c3ccc(Cn4cccn4)o3)CC2)on1,.,-,.,.,.,.,.,.
O=C(CSc1nc2ccccc2s1)NCCOc1ccccc1,-,-,-,-,-,-,.,.
CCOc1ccc2nc(NC(=O)CS(=O)(=O)c3ccc(C)cc3)sc2c1,25,-,-,-,-,-,-,18
CCCCN1C2=NCCCN2c2ccccc21,-,-,-,-,-,-,.,.
Cc1ccc(C(C(=O)NC2CCCC2)N(C(=O)Cc2cccs2)c2ccc(C)c(C)c2)o1 (centres undefined),23.8,-,-,-,-,-,-,-
Fc1ccc(C(c2nnnn2Cc2cccs2)N2CCN(C3CCCC3)CC2)cc1 (centres undefined),-,-,-,-,-,-,.,.
CC(C)NCC(O)COCc1ccc(Cl)cc1 (centres undefined),-,-,-,-,-,-,.,.
COc1ccc(-c2nc(C#N)c(NC(C)c3ccccc3)o2)cc1OC (centres undefined),21,-,.,-,-,-,-,34
